Assay results: publication PMC3188669 (Journal of medicinal chemistry, 2011)
Blank lines part the entries; values can stand above or below the molecule they belong to.

Columns and labels:
[1] = system: human basal cell carcinoma (BCC1) cells; test: PS uptake, retention and subcellular localization in BCC1 cells; format: cell-based; conditions: for lowering of cellular uptake relative to PS 4: 30 min, 200 nM PS; for lowering of cellular uptake relative to PS 4 / subcellular localization after 30 min incubation: serum-free DMEM
Summary of the method: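 Subconfluent BCC1 cells grown in DMEM with 10% FCS were washed twice in serum-free DMEM. They were incubated with test compound in DMEM with or without 10% FCS: 30 min serum-free at 0.2 μM or 3.2 μM, or 24 h at 3.2 μM. Cells were washed and imaged at 640X under phase contrast and fluorescence (Ex 410/40, Em 675/750 nm). Redistribution was imaged again after 4 h in compound- and serum-free DMEM.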

[2] = system: STAT3; test: Light-mediated photoreaction in BCC1 cells; format: cell-based, human; conditions: 2 h PS, 665 nm, 3 J/cm^2
Summary of the method: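 Subconfluent BCC1 cells were incubated 2 h in serum-free DMEM with 2-fold serial dilutions of test compound and then washed. They were irradiated in serum-free medium at 37°C with 665 nm dye-laser light for 9 min and extracted immediately. Cell PS was measured by extract fluorescence (Ex 415, Em 667 nm). RIPA lysates (20 μg) were immunoblotted for STAT3, EGFR, p38 and P-p38 with ECL detection. STAT3 crosslinking was expressed as % monomer converted to dimer form I.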

[3] = system: Colon26 tumors; test: PET imaging and biodistribution in BALB/c mice bearing Colon26 tumors; format: in vivo; conditions: for time post injection giving the best imaging contrast: PET
[4] = system: Colon26 cells; test: PS uptake by Colon26 cells, flow cytometry; format: cell-based, mouse; conditions: 24 h post incubation
Summary of the method: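 Colon26 cells were seeded at 0.33 × 10⁶/well and left overnight. Test compound was added at 100, 200, 400 or 800 nM in triplicate at 37°C, with compound-free wells for autofluorescence. Cells were trypsinised, neutralised in cold medium with 2% FCS, spun at 500 g for 5 min at 4°C, and resuspended in cold PBS/2% FCS on ice in the dark. Flow cytometry used Ex 633 nm and Em 730±45 nm, 10,000 events; mean fluorescence of triplicates minus autofluorescence.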

[5] = system: Colon26 cells; test: In vitro photosensitizing efficacy, MTT assay; format: cell-based, mouse; conditions: 24 h incubation, variable light doses; for in vitro efficacy (PS 4, 12, 23): Colon26, 0.0625 μM
Summary of the method: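 Colon26 cells were seeded at 3 × 10³ cells/well in RPMI with 10% FCS and left overnight. Test compound was added for 24 h at 37°C in the dark, then replaced with drug-free complete medium. Cells were irradiated at 0–4 J/cm² at the compound's absorption peak (660–674 nm), 3.2 mW/cm², using an argon-pumped dye laser. After 48 h in the dark, MTT was added for the last 4 h and formazan was dissolved in DMSO. A570 was read. Survival was plotted against light dose; 4 wells, 3 independent repeats.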

[6] = system: Colon26 tumors; test: In vivo optical fluorescence imaging in BALB/c mice bearing Colon26 tumors; conditions: for tumor versus skin fluorescence after tumor removal: 1 μmol/kg, 24 h post injection
Summary of the method: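 Colon26 cells (1×10⁶ in 50 μL serum-free RPMI) were injected subcutaneously into the right posterior axilla and grown to 4–5 mm. Hair was removed the day before dosing. Mice were imaged under ip ketamine/xylazine with 540/40 nm illumination and a long-pass filter for 667/676 nm emission, and autofluorescence was removed by spectral unmixing. Tumor ROI was 20 mm, mean ± SD of 3 mice. After imaging, the tumor was excised and the skin flap imaged.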

[7] = system: Colon26 tumors; test: In vivo PDT efficacy in BALB/c mice bearing Colon26 tumors; conditions: 1.0 μmol/kg, light 128 J/cm^2, 14 mW/cm^2 at 24 h post injection, 10 mice/group
Summary of the method: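 Hair around the subcutaneous tumor was removed. At 4–5 mm diameter, mice received test compound at 1 μmol/kg. At 24 h, unanaesthetised mice restrained in holders were irradiated at 660–674 nm according to compound, with power monitored throughout. Mice were checked daily and volume was calculated as L×W²/2. Cure meant no palpable tumor by day 60–90; mice were euthanised at 400 mm³.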

Molecule: CCC1=C(C)c2cc3[nH]c(cc4nc(c5c6[nH]c(cc1n2)c(C)c6C(=O)C5)C(CCC(=O)OC)[C@@H]4C)c(C)c3C(C)OCc1cccc(I)c1 (stereo partly drawn) [PS 1, Methyl 3-devinyl-3-{1′-(m-iodobenzyoxy)-ethyl}pyropheophoride-a]
subcellular localization after subsequent 4 h incubation in PS-free medium ([1]; 3.2 μM PS 1 or 0.2 μM PS 4): lysosomal compartment
lowering of cellular uptake relative to PS 4 [1]: > 100 fold
fluorescence (uptake) in presence of 10% fetal calf serum ([1]; data not shown): ~ 5 fold lower
subcellular localization after 30 min incubation [1]: mitochondrial compartment
photoreaction quantifiable by the biochemical markers [2]: ineffective

time post injection giving the best imaging contrast ([3]; BALB/c mice, Colon26 tumor): 72 h
tumor versus skin fluorescence after tumor removal [6]: tumor avid
Molecule: CCC1=C(C)c2cc3[nH]c(cc4nc(c5c6[nH]c(cc1n2)c(C)c6C(=O)C5)C(CCC(=O)O)[C@@H]4C)c(C)c3C(C)OCc1cccc(I)c1 (stereo partly drawn) [PS 4, 3-devinyl-3-{1′-(m-iodobenzyoxy)-ethyl} pyropheophoride-a]
subcellular localization after 30 min incubation [1]: mitochondrial compartment
PS uptake by Colon26 cells (rank order) [4]: PS 4 ≥ 23 > 12
in vitro efficacy (PS 4, 12, 23) [5]: comparable in vitro efficacy
relative PDT efficacy in vitro (PS 1, 4, 7) ([5]; Colon26, 0.3 μM): most effective

tumor uptake (PET) ([3]; 24, 48 and 72 h post injection): significant tumor uptake
time of maximum tumor uptake post injection ([3]; BALB/c mice, Colon26 tumor): 24 h
time post injection giving the best imaging contrast ([3]; BALB/c mice, Colon26 tumor): 72 h
Molecule: CCC1=C(C)c2cc3[nH]c(cc4nc(c5c6[nH]c(cc1n2)c(C)c6C(=O)C5)C(CCC(=O)O)[C@@H]4C)c(C)c3C(C)OCc1cccc([124I])c1 (stereo partly drawn) [PS 6]

tumor uptake by fluorescence imaging ([6]; 1.0 μmol/kg i.v., 24, 48 and 72 h post-injection, 3 mice/group): lower tumor uptake
Molecule: CCc1c(C)c2cc3nc(c4c5[nH]c(cc6nc(cc1[nH]2)C(C)=C6C(C)OCc1cccc(I)c1)c(C)c5C(=O)C4)[C@@H](CCC(=O)O)[C@@H]3C (stereo partly drawn) [PS 12, 3-devinyl-3-ethyl-8-{1′-(m-iodobenzyoxy)-ethyl}-pyropheophoride-a]
PS uptake by Colon26 cells (rank order) [4]: PS 4 ≥ 23 > 12
in vitro efficacy (PS 4, 12, 23) [5]: comparable in vitro efficacy

tumor versus skin fluorescence after tumor removal [6]: tumor avid
Molecule: CC[C@H]1c2cc3[nH]c4c(c5nc(cc6[nH]c(cc(n2)[C@@H]1C)c(C(C)OCc1cccc(I)c1)c6C)C(C)=C5CCC(=O)O)CC(=O)c4c3C (stereo partly drawn) [PS 23, 3-deacetyl-3-(1′-m-iodobenzyloxyethyl)-7,8-dihydrophylloerythrin]
lowering of cellular uptake relative to PS 4 [1]: 2 fold
PS uptake by Colon26 cells (rank order) [4]: PS 4 ≥ 23 > 12
in vitro efficacy (PS 4, 12, 23) [5]: comparable in vitro efficacy

time post injection giving the best imaging contrast ([3]; BALB/c mice, Colon26 tumor): 72 h
Molecule: CC[C@H]1c2cc3[nH]c4c(c5nc(cc6[nH]c(cc(n2)[C@@H]1C)c(C(C)OCc1cccc([124I])c1)c6C)C(C)=C5CCC(=O)O)CC(=O)c4c3C (stereo partly drawn) [PS 27]

Molecule: Peglate 3-devinyl-3-{1′-(m-iodobenzyoxy)ethyl}pyropheophoride-a [PS 7]
cellular uptake in presence of serum proteins versus serum-free ([1]; 3.2 μM, 24 h, 10% fetal calf serum): several-fold higher
subcellular localization after 24 h incubation ([1]; 3.2 μM, regardless of the incubation conditions): endosomal/lysosomal compartment
lowering of cellular uptake relative to PS 4 [1]: > 100 fold
photoreaction quantifiable by the biochemical markers [2]: ineffective
tumor cure (tumor-free on day 60), first series (Fig. 7A) [7]: ineffective
